Results: article PMC5879004 (Heart rhythm, 2017)
“Also recorded” adds a separate entry of the source.

Tests used:
purified RyR2 = purified RyR2 (Ovis aries, UniProt A0ACI6RLQ3); experiment: Single-channel recordings of purified RyR2 in planar lipid bilayers; type: biochemical, sheep
[1] = system: RyR2 macromolecular complex (sheep cardiac SR); experiment: 3H-Ryanodine binding to cardiac SR vesicles
How it was run: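 Sheep cardiac SR vesicles (0.5mg/ml) incubated to equilibrium for 3hrs at 37°C in 20mM HEPES pH 7.4, 250mM KCl, 50µM CaCl2, 2nM 3H-ryanodine plus 13nM unlabeled ryanodine, ± test compound. Non-specific binding (200nM ryanodine, 4mM EGTA) subtracted. Quenched by rapid filtration. Ca2+-dependence run across free Ca2+ levels set with EGTA. Data as mean ± SEM.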

R176Q myocytes = experiment: Ca2+ transient amplitude induced by 1-Hz field stimulation, R176Q myocytes; type: cell-based, mouse; conditions: 500nM, vehicle 2.4 ± 0.1
[2] = system: ventricular myocytes from R176Q mice; experiment: Ca2+ spark frequency; type: cell-based, mouse
How it was run: (§1)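 Isolated mouse ventricular myocytes were loaded with Fluo-4-AM (2µM) and stimulated with 100nM isoproterenol to raise spontaneous sparks. Cells were exposed to vehicle or test compound for 2hrs, then sparks were imaged by confocal microscopy and spark frequency computed. For R176Q cells, a 0.5nM–5µM dose series was fitted sigmoidally for IC50 (n=6–10 cells per group, 3 mice).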

WT myocytes = experiment: Ca2+ spark frequency; type: cell-based, mouse; conditions: 500nM
How it was run: as §1

R176Q mice [3] = experiment: Inducible VT by extrastimuli pacing after epinephrine and caffeine; type: in vivo, mouse; conditions: 2.5µg/kg i.p. 15 minutes prior to pacing, vehicle 8 of 11
How it was run: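 Adult (2–3-month) R176Q mice under 1.5% isoflurane in 95% O2 had surface ECG and intracardiac electrograms recorded. Epinephrine (2mg/kg) and caffeine (120mg/kg) were given i.p., then extrastimulus pacing tested VT inducibility, with or without i.p. test compound. Incidence was scored as mice with VT per group.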

[4] = system: ventricular myocytes of WT mice; experiment: Ca2+ transient amplitude induced by 1-Hz field stimulation, WT myocytes; type: cell-based, mouse; conditions: 500nM, vehicle 2.6 ± 0.2
R176Q mice [5] = experiment: ECG parameters after injection; type: in vivo, mouse
How it was run: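 RyR2-R176Q/+ mice aged 2–3 months were anesthetised with 1.5% isoflurane in 95% O2. Six-lead surface ECG and intracardiac electrograms were recorded simultaneously, at baseline and with or without intraperitoneal test compound.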

[6] = IC50, single-channel, purified RyR2 without CaM, 25µM cis-Ca2+
[7] = −Log([IC50], M), single-channel, purified RyR2 without CaM, 25µM cis-Ca2+

SMILES | IC50 (purified RyR2; [6]) [µM] | channel activity at concentrations above 100nM (purified RyR2; purified RyR2 without CaM) | IC50 (purified RyR2; [7]) [µM] | inhibition of channel activity (purified RyR2; purified RyR2, all concentrations tested (10nM-100µM)) | effect on equilibrium 3H-ryanodine binding ([1]; equilibrium binding, sheep cardiac SR) | IC50 (purified RyR2; IC50, single-channel, purified RyR2 + 100nM CaM) [µM] | IC50 (purified RyR2; IC50, single-channel, purified RyR2 + 1μM CaM) [µM] | reduction in potency (IC50 higher) vs CaM-free purified RyR2 (purified RyR2; cardiac SR or purified RyR2 supplemented with 100nM or 1µM CaM) [fold] | IC50 (purified RyR2; −Log([IC50], M), single-channel, purified RyR2 + 100nM CaM) [µM] | IC50 (purified RyR2; −Log([IC50], M), single-channel, purified RyR2 + 1μM CaM) [µM] | Ca2+ transient amplitude (R176Q myocytes) [F/Fo] | reduction of CaSF compared to vehicle ([2]; 500nM) | IC50 ([2]; CaSF inhibition, 2hrs exposure) [µM] | effect on CaSF (WT myocytes) | incidence of inducible VT (R176Q mice [3]) | Ca2+ transient amplitude [4] [F/Fo] | concentration required for inhibition of equilibrium 3H-ryanodine binding ([1]; equilibrium binding over 3 hours) [µM] | shift of the Ca2+-dependence of 3H-ryanodine binding ([1]; therapeutic concentrations) | effect on ECG parameters (RR, HR, PR, QRS, QTc) (R176Q mice [5])
CCCCNc1ccc(C(=O)O)c(OC)c1 [Compound 2, 4-(butylamino)-2-methoxybenzoic acid] | 0.00945 | completely inhibited | 0.00955 |  |  |  |  |  |  |  |  |  |  |  |  |  |  |  | 
CCN(CC)CCO [Compound 3, 2-(diethylamino)-ethanol, reference compound] |  |  |  | did not inhibit | no effect |  |  |  |  |  |  |  |  |  |  |  |  |  | 
CCCCNc1ccc(C(=O)OCCN(CC)CC)c(OC)c1 [EL20, 2-(diethylamino)ethyl 4-(butylamino)-2-methoxybenzoate] | 0.00821 | completely inhibited | 0.00813 |  |  | 1.86 | 3.56 | 200 to 1000 | 1.86 | 3.55 | 2.8 ± 0.3 | ~ 70% | 0.0354 | did not significantly alter | 1 of 7 and significantly reduced | 2.7 ± 0.2 | > 10 | did not shift | did not alter any ECG parameters; also recorded: not affected
